Source: ChEMBL document CHEMBL1139574, “Synthesis and biological evaluation of novel bisphosphonates with dual activities on bone in vitro” (2005)

What was measured:
Assay type in all cases: functional
[1] = organism: Rattus norvegicus; assay: Proliferative activity on the of rat calvaria osteoblasts at concentration of 10e-6 M
Method in brief: (§1)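 SD rat calvarial osteoblasts plated at 2 × 10⁴ cells/well and exposed to a range of bisphosphonate concentrations for 72 h. Proliferation read by MTT, absorbance at 492 nm. Proliferative ratio (%) = (treated − control)/control × 100. Mean ± SE, n = 3.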

[2] = Inhibitory ratio of osteoclast precursor cells at concentration of 10e-7 M by staining with tartrate-resistant acid […]
Method in brief: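 Osteoclast precursor cells plated at 5 × 10⁴ cells/well and cultured 8 days with or without bisphosphonate at 10^-7 M. Cells then TRAP-stained, and positive cells with three or more nuclei counted. Inhibitory ratio (%) = (control count − treated count)/control count × 100. Mean ± SE, n = 5.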

[3] = organism: Rattus norvegicus; assay: Proliferative activity on the of rat calvaria osteoblasts at concentration of 10e-7 M; method in brief: as §1
[4] = organism: Rattus norvegicus; assay: Proliferative activity on the of rat calvaria osteoblasts at concentration of 10e-8 M; method in brief: as §1
[5] = organism: Rattus norvegicus; assay: Proliferative activity on the of rat calvaria osteoblasts at concentration of 10e-5 M; method in brief: as §1
[6] = Inhibitory activity of bone gamma-carboxyglutamate (gla) protein (osteocalcin) was determined at concentration of 10e-8 M in cell lysates
Method in brief: (§2)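 Newborn Sprague-Dawley rat calvarial osteoblast-enriched cultures seeded at 5 × 10³ cells/well and treated for 72 h. Osteocalcin measured in cell lysates by radioimmunoassay. Normalized to viable cell number from MTT. Mean ± SE, n = 5.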

[7] = biological target: T1, Alkaline phosphatase, tissue-nonspecific isozyme (Rattus norvegicus) (UniProt P08289); assay: Inhibitory activity of Alkaline phosphatase was determined at concentration of 10e-9 M using p-nitrophenylphosphate as the substrate
T1 sequence (whole entry): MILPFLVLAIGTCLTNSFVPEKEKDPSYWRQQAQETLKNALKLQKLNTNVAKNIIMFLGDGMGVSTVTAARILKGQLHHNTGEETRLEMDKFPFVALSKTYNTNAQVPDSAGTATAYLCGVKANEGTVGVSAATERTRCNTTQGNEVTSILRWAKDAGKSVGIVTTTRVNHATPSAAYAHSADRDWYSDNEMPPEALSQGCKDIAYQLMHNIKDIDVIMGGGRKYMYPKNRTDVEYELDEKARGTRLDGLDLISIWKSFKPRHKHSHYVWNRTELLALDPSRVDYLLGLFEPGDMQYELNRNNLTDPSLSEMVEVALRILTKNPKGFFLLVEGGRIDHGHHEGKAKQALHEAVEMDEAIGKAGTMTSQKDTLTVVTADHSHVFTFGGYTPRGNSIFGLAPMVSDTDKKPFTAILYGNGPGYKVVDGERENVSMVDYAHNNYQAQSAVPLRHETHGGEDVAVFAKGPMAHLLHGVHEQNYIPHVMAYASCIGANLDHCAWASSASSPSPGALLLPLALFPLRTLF
Method in brief: (§3)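 Primary osteoblast-enriched cells from newborn Sprague-Dawley rat calvaria, cultured in DMEM at 37 °C under 5% CO2. Seeded at 5 × 10³ cells/well and exposed to test agent for 72 h. Alkaline phosphatase activity measured with p-nitrophenylphosphate substrate. Values normalized to viable cell number from the MTT assay. Mean ± SE, n = 5.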

[8] = biological target: T1, Alkaline phosphatase, tissue-nonspecific isozyme (Rattus norvegicus); assay: Inhibitory activity of Alkaline phosphatase was determined at concentration of 10e-7 M using p-nitrophenylphosphate as the substrate; method in brief: as §3
[9] = biological target: T1, Alkaline phosphatase, tissue-nonspecific isozyme (Rattus norvegicus); assay: Inhibitory activity of Alkaline phosphatase was determined at concentration of 10e-8 M using p-nitrophenylphosphate as the substrate; method in brief: as §3
[10] = biological target: T1, Alkaline phosphatase, tissue-nonspecific isozyme (Rattus norvegicus); assay: Inhibitory activity of Alkaline phosphatase was determined at concentration of 10e-6 M using p-nitrophenylphosphate as the substrate; method in brief: as §3
[11] = Inhibitory activity of bone gamma-carboxyglutamate (gla) protein (osteocalcin) was determined at concentration of 10e-9 M in cell lysates; method in brief: as §2
[12] = Inhibitory activity of bone gamma-carboxyglutamate (gla) protein (osteocalcin) was determined at concentration of 10e-6 M in cell lysates; method in brief: as §2
[13] = Inhibitory activity of bone gamma-carboxyglutamate (gla) protein (osteocalcin) was determined at concentration of 10e-7 M in cell lysates; method in brief: as §2

Structure (SMILES) | Proliferation [1] [%] | inhibition at 0.1 µM [2] [%] | Proliferation [3] [%] | Proliferation [4] [%] | Proliferation [5] [%] | also measured
COc1cccc(C(=O)NCCC(O)(P(=O)([O-])O)P(=O)([O-])O)c1.[Na+].[Na+] | 7.1 | 26.9 | -5.5 | 0.6 | 8.9 | –
O=C(NCCC(O)(P(=O)(O)O)P(=O)(O)O)c1ccccc1 | – | 9.5 | – | – | – | –
COc1ccc(C(=O)NCCCCCC(O)(P(=O)(O)O)P(=O)(O)O)cc1 | – | 39 | – | – | – | –
O=C(NCCCC(O)(P(=O)(O)O)P(=O)(O)O)c1ccccc1 | – | 35.6 | – | – | – | –
Cc1ccccc1C(=O)NCCCC(O)(P(=O)(O)O)P(=O)(O)O | – | 30.3 | – | – | – | –
COc1cccc(C(=O)NCCC(O)(P(=O)([O-])O)P(=O)([O-])O)c1OC.[Na+].[Na+] | 47.4 | 68.1 | 74.4 | 26.6 | 35.2 | Activity [6]: 4.73; Activity [7]: 0.56; Activity [8]: 2.15; Activity [9]: 0.75; Activity [10]: 3.6; Activity [11]: 4.07; Activity [12]: 11.7; Activity [13]: 8.63
Cc1ccccc1C(=O)NCCCCCC(O)(P(=O)(O)O)P(=O)(O)O | – | 9.4 | – | – | – | –
COc1cccc(C(=O)NCCCC(O)(P(=O)([O-])O)P(=O)([O-])O)c1.[Na+].[Na+] | -5.5 | 34.2 | -12.4 | 3.7 | 0.7 | –
COc1cc([N+](=O)[O-])cc(C(=O)NCCC(O)(P(=O)([O-])O)P(=O)([O-])O)c1OC.[Na+].[Na+] | -1.5 | 64.4 | 21.4 | -0.8 | 17.7 | –
O=C(NCCC(O)(P(=O)([O-])O)P(=O)([O-])O)c1ccc2c(c1)OCO2.[Na+].[Na+] | -8.3 | 60.2 | -7.3 | -0.2 | 9.3 | –
Cc1ccc(C(=O)NCCC(O)(P(=O)(O)O)P(=O)(O)O)cc1 | – | 30.4 | – | – | – | –
O=C(NCCCCCC(O)(P(=O)(O)O)P(=O)(O)O)c1cccc(Cl)c1 | – | 15.9 | – | – | – | –
